Active and inactive are the calls of the source. The calls are words filed in the database; no cut-off is given here.
Assays:
[1] = organism: Cavia porcellus; assay: Relative potency expressed as the percentage of the pD2 value against that of morphine; type: functional
[2] = molecular target: Kappa-type opioid receptor (Cavia porcellus, UniProt P41144); assay: Binding affinity using guinea pig brain membrane preparations, towards Opioid receptor kappa 1 using [3H]- U-69,593 as radioligand
[3] = organism: Cavia porcellus; assay: activity evaluated by its ability to inhibit the electrically induced twitch contraction in guinea pig ileum, which is reversed by naloxone (300 nM) (P < 0.001); type: functional
Summary of the method: (§1)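 Ileum from male Dunkin-Hartley guinea pigs (300–400 g) in bath at 37 °C bubbled with 95% O2/5% CO2. Tissue suitability checked with acetylcholine 3 μM. Transmural stimulation at 0.2 Hz, 0.3 ms, supramaximal voltage, isotonic recording. Cumulative concentration–response curves over 100 pM–30 μM. Twitch height measured before and after drug. Mean ± SEM from five to six animals.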

[4] = organism: Cavia porcellus; assay: % maximum inhibition is elicited when the response reaches plateau, calculated regarding electrically induced contraction in guinea pig ileum as 100%; type: functional; summary of the method: as §1
[5] = organism: Cavia porcellus; assay: Relative inhibitory activity expressed as the percentage of the maximum inhibition by the compound against that of morphine; type: functional
[6] = tested on: Delta-type opioid receptor; assay: Relative affinity evaluated for Opioid receptor delta 1; details: Cavia porcellus
Summary of the method: (§2)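 From displacement Ki values in guinea pig brain membranes for μ ([3H]DAMGO), δ ([3H]DPDPE) and κ ([3H]U-69593) sites. Ka = 1/Ki. Relative affinity (%) = Ka for the subtype / (Kaμ + Kaδ + Kaκ).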

[7] = molecular target: Mu-type opioid receptor (Cavia porcellus) (UniProt P97266); assay: Relative affinity evaluated for Opioid receptor mu 1; summary of the method: as §2
Mu-type opioid receptor (Cavia porcellus), sequence (P97266 whole entry): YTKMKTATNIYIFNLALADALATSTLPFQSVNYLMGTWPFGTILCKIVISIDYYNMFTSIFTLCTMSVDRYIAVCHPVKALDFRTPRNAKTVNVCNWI

[8] = molecular target: Mu-type opioid receptor (Cavia porcellus, UniProt P97266); assay: Binding affinity using guinea pig brain membrane preparations, towards Opioid receptor mu 1 using [3H]- DAMGO as radioligand
Mu-type opioid receptor, sequence (P97266 whole entry): as above
Summary of the method: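 Guinea pig whole-brain (minus cerebellum) membranes in 50 mM Tris-HCl pH 7.4 with 1 nM radioligand. [3H]DPDPE incubated 2 h and [3H]DAMGO 1.5 h, both at 25 °C. Nonspecific binding defined with 1 μM naltrindole (DPDPE) or 1 μM DAMGO (DAMGO). GF/B filtration, scintillation counting. 6–9 inhibitor concentrations; Ki by Cheng–Prusoff, given as pKi. 3–5 curves, each in triplicate.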

[9] = organism: Cavia porcellus; assay: Relative potency expressed as the percentage of the pD2 value against that of morphine; no effect; type: functional
[10] = organism: Cavia porcellus; assay: activity evaluated by its ability to inhibit the electrically induced twitch contraction in guinea pig ileum, which is reversed by naloxone (300 nM); no effect; type: functional; summary of the method: as §1
[11] = organism: Cavia porcellus; assay: % maximum inhibition is elicited when the response reaches plateau, calculated regarding electrically induced contraction in guinea pig ileum as 100%; no effect; type: functional; summary of the method: as §1
[12] = organism: Cavia porcellus; assay: Relative inhibitory activity expressed as the percentage of the maximum inhibition by the compound against that of morphine; no effect; type: functional
[13] = organism: Cavia porcellus; assay: activity evaluated by its ability to inhibit the electrically induced twitch contraction in guinea pig ileum, which is reversed by naloxone (300 nM)(P < 0.001); type: functional; summary of the method: as §1
[14] = organism: Cavia porcellus; assay: % maximum inhibition is elicited when the response reaches plateau, calculated regarding electrically induced contraction in guinea pig ileum as 100%(P < 0.01); type: functional; summary of the method: as §1
[15] = organism: Cavia porcellus; assay: Relative potency expressed as the percentage of the pD2 value against that of morphine; non specific; type: functional
[16] = organism: Cavia porcellus; assay: Relative inhibitory activity expressed as the percentage of the maximum inhibition by the compound against that of morphine; non specific; type: functional
[17] = organism: Cavia porcellus; assay: activity evaluated by its ability to inhibit the electrically induced twitch contraction in guinea pig ileum, which is reversed by naloxone (300 nM); non specific; type: functional; summary of the method: as §1
[18] = organism: Cavia porcellus; assay: % maximum inhibition is elicited when the response reaches plateau, calculated regarding electrically induced contraction in guinea pig ileum as 100%; non specific; type: functional; summary of the method: as §1
[19] = organism: Cavia porcellus; assay: % maximum inhibition is elicited when the response reaches plateau, calculated regarding electrically induced contraction in guinea pig ileum as 100%(P < 0.001); type: functional; summary of the method: as §1
[20] = organism: Cavia porcellus; assay: % inhibition of twitch contraction at 0.1 uM in electrically stimulated guinea pig ileum preparation; type: functional; summary of the method: as §1
[21] = organism: Cavia porcellus; assay: % inhibition of twitch contraction at 3 uM in electrically stimulated guinea pig ileum preparation by; type: functional; summary of the method: as §1
[22] = organism: Cavia porcellus; assay: activity evaluated by its ability to inhibit the electrically induced twitch contraction in guinea pig ileum, which is reversed by naloxone (300 nM); type: functional; summary of the method: as §1
[23] = organism: Cavia porcellus; assay: % maximum inhibition is elicited when the response reaches plateau, calculated regarding electrically induced contraction in guinea pig ileum as 100% (P < 0.001); type: functional; summary of the method: as §1
[24] = organism: Cavia porcellus; assay: activity evaluated by its ability to inhibit the electrically induced twitch contraction in guinea pig ileum, which is reversed by naloxone (300 nM)(P < 0.01); type: functional; summary of the method: as §1
[25] = organism: Cavia porcellus; assay: % maximum inhibition is elicited when the response reaches plateau, calculated regarding electrically induced contraction in guinea pig ileum as 100% (P<0.001); type: functional; summary of the method: as §1
[26] = organism: Cavia porcellus; assay: Effect of Corynantheidine (1 uM) on twitch contraction inhibited by Atropine (0.1 uM) in guinea pig; type: functional
[27] = organism: Cavia porcellus; assay: Effect of Corynantheidine (10 uM) on twitch contraction inhibited by morphine (1 uM) in guinea pig (P<0.001); type: functional
[28] = organism: Cavia porcellus; assay: Effect of Corynantheidine (1 uM) on twitch contraction inhibited by Verapamil (3 uM) in guinea pig; type: functional
[29] = organism: Cavia porcellus; assay: Effect of Corynantheidine (1 uM) on twitch contraction inhibited by morphine (1 uM) in guinea pig (P<0.05); type: functional
[30] = organism: Cavia porcellus; assay: Effect of Corynantheidine (10 uM) on twitch contraction inhibited by Verapamil (3 uM) in guinea pig; type: functional
[31] = organism: Cavia porcellus; assay: Effect of Corynantheidine (10 uM) on twitch contraction inhibited by Atropine (0.1 uM) in guinea pig; type: functional
[32] = organism: Cavia porcellus; assay: % inhibition of twitch contraction in electrically stimulated guinea pig ileum preparation; type: functional; summary of the method: as §1

Kappa-type opioid receptor, sequence (P41144 whole entry): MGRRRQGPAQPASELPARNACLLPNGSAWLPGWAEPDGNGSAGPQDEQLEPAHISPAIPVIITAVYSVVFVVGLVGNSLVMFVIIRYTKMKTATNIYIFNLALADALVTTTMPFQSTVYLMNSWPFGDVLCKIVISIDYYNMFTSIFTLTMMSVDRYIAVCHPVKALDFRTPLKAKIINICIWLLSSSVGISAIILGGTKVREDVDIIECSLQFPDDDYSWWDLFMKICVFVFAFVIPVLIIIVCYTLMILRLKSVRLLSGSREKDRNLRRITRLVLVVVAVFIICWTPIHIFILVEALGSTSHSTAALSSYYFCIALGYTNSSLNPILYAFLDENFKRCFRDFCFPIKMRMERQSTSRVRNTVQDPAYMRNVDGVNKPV

CC[C@@H]1CN2CC[C@@]3(O)C(=Nc4cccc(OC)c43)[C@@H]2C[C@@H]1/C(=C\OC)C(=O)OC
Relative potency [1]: 1071%
Ki [2]: 123 nM
pD2 [3]: 8.2
Inhibition [4]: 86.3%
Inhibition [5]: 99%
Relative affinity [6]: 6.6%
Relative affinity [7]: 83.3%
Ki [8]: 13.5 nM

CC[C@@H]1CN2CCc3c([nH]c4cccc(OCOC)c34)[C@@H]2C[C@@H]1/C(=C\OC)C(=O)OC
NE [9]: inactive
NE [10]: inactive
NE [11]: inactive
NE [12]: inactive

CC[C@@H]1CN2CC[C@@]3(OC)C(=Nc4cccc(OC)c43)[C@@H]2C[C@@H]1/C(=C\OC)C(=O)OC
Relative potency [1]: 19%
Inhibition [5]: 70%
pD2 [13]: 6.45
Inhibition [14]: 60.9%

CC[C@@H]1CN2CCc3c([nH]c4cccc(OC(C)C)c34)[C@@H]2C[C@@H]1/C(=C\OC)C(=O)OC
NS [15]: non specific
NS [16]: non specific
NS [17]: non specific
NS [18]: non specific

CCOc1cccc2[nH]c3c(c12)CCN1C[C@@H](CC)[C@@H](/C(=C\OC)C(=O)OC)C[C@@H]31
NS [15]: non specific
NS [16]: non specific
NS [17]: non specific
NS [18]: non specific

CCO[C@]12CCN3C[C@@H](CC)[C@@H](/C(=C\OC)C(=O)OC)C[C@H]3C1=Nc1cccc(OC)c12
Relative potency [1]: 1%
Inhibition [19]: 22.9%
Inhibition [5]: 26%
pD2 [13]: 5.29

CC[C@@H]1C[N+]2([O-])CCc3c([nH]c4cccc(OC)c34)[C@@H]2C[C@@H]1/C(=C\OC)C(=O)OC (stereo partly specified)
Inhibition [4]: -123.5%

CC[C@@H]1CN2CC3=C(O)C4C(OC)=CC=CC4N=C3[C@@H]2C[C@@H]1/C(=C\OC)C(=O)OC (stereo partly specified)
Relative potency [1]: 34%
Inhibition [4]: 74.1%
Inhibition [5]: 85%
pD2 [13]: 6.7

CN1[C@@H]2CC[C@H]1C[C@@H](OC(=O)C(CO)c1ccccc1)C2 (stereo partly specified) [ATROPINE]
Contraction [20]: 3.9%

COc1ccc(CCN(C)CCCC(C#N)(c2ccc(OC)c(OC)c2)C(C)C)cc1OC (stereo unspecified)
Contraction [21]: 6.8%

CC[C@@H]1CN2CCc3c([nH]c4cccc(O)c34)[C@@H]2C[C@@H]1/C(=C\OC)C(=O)OC
Relative potency [1]: 41%
Ki [2]: 2950 nM
pD2 [22]: 6.78
Inhibition [5]: 57%
Relative affinity [6]: < 0.1%
Relative affinity [7]: 99.6%
Ki [8]: 12 nM
Inhibition [23]: 49.4%

CC[C@@H]1CN2CC[C@@]3(OC(C)=O)C(=Nc4cccc(OC)c43)[C@@H]2C[C@@H]1/C(=C\OC)C(=O)OC
Relative potency [1]: 21%
pD2 [24]: 6.5
Inhibition [5]: 15%
Inhibition [23]: 13.4%

CC[C@@H]1CN2CC[C@]3(Nc4cccc(OC)c4C3=O)[C@@H]2C[C@@H]1/C(=C\OC)C(=O)OC
Relative potency [1]: 3467%
Ki [2]: 79.4 nM
pD2 [3]: 8.71
Inhibition [4]: 83.5%
Inhibition [5]: 96%
Relative affinity [6]: 2.8%
Relative affinity [7]: 97.1%
Ki [8]: 0.0871 nM

CC[C@@H]1CN2CCc3c([nH]c4ccccc34)[C@@H]2C[C@@H]1/C(=C\OC)C(=O)OC [CORYNANRHEIDINE]
Ki [2]: 2570 nM
Inhibition [25]: -18.1%
Contraction [26]: 5.7%
Contraction [27]: 109.2%
Contraction [28]: 7%
Contraction [29]: 43%
Contraction [30]: 13.2%
Inhibition [5]: -21%
Relative affinity [6]: 1%
Contraction [31]: 6.3%
Relative affinity [7]: 95.8%
Ki [8]: 72.4 nM

CC[C@@H]1CN2CCc3c([nH]c4cccc(OC(C)=O)c34)[C@@H]2C[C@@H]1/C(=C\OC)C(=O)OC
Relative potency [1]: 2%
pD2 [22]: 5.39
Inhibition [5]: 38%
Inhibition [23]: 33.2%

CC[C@@H]1CN2CCc3c([nH]c4cccc(OC)c34)[C@H]2C[C@@H]1/C(=C/OC)C(=O)OC
Relative potency [1]: 2%
Inhibition [4]: 85.9%
Inhibition [5]: 101%
pD2 [13]: 5.4

CN1CC[C@]23c4c5ccc(O)c4O[C@H]2[C@@H](O)C=C[C@H]3[C@H]1C5 [MORPHINE]
Inhibition [4]: 87.2%
Inhibition [5]: 100%
Contraction [32]: 27.4%

CC[C@@H]1CN2CCc3c([nH]c4cccc(OC)c34)[C@@H]2C[C@@H]1/C(=C\OC)C(=O)OC
Relative potency [1]: 26%
Ki [2]: 1100 nM
pD2 [24]: 6.59
Inhibition [4]: 83.1%
Inhibition [5]: 95%
Relative affinity [6]: 10.7%
Relative affinity [7]: 88.7%
Ki [8]: 7.24 nM
